Results on 22 molecules are retold here after ChEMBL document CHEMBL1955824, “Indeno[1,2-b]indole derivatives as a novel class of potent human protein kinase CK2 inhibitors” (Bioorg Med Chem, 2012).

SMILES strings stand for the structures.

Assay [1] concerns the target Cyclin-dependent kinase 2/cyclin A (Homo sapiens, UniProt P24941). In words: Inhibition of human recombinant CDK2/CyclinA expressed in Sf9 cells using histone H1 as substrate after 80 mins by scintillation counting. Summed up:
(§1)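 Commercial radiometric panel of His-tagged or GST-fused human kinases expressed in Sf9 cells, affinity-purified. Inhibitor added in 10% DMSO. Ten concentrations tested in singlicate; IC50 taken from dose–response curves.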

Assay [2] deals with RAC-alpha serine/threonine-protein kinase (Homo sapiens, UniProt P31749). In words: Inhibition of human recombinant AKT1 expressed in Sf9 cells using GSK3(14-27) as substrate after 80 mins by scintillation counting. In a few lines: as §1
The next assay concerns the target Aurora kinase A (Homo sapiens, UniProt O14965). Description: Inhibition of human recombinant aurora-A expressed in Sf9 cells using tetra(LRRWSLG) as substrate after 80 mins by scintillation counting. Summed up:
as §1

In assay [3] the target is Cyclin-dependent kinase 4/cyclin D1 (Homo sapiens, UniProt P11802). In words: Inhibition of human recombinant CDK4/CyclinD1 expressed in Sf9 cells using RB-CTF as substrate after 80 mins by scintillation counting. Summed up:
as §1

In assay [4] the target is Serine/threonine-protein kinase PLK1 (Homo sapiens, UniProt P53350). In words: Inhibition of human recombinant PLK1 expressed in Sf9 cells using casein as substrate after 80 mins by scintillation counting. In a few lines:
as §1

A further assay concerns the target Insulin receptor (Homo sapiens, UniProt P06213). Description: Inhibition of human recombinant INS-R expressed in Sf9 cells using poly(A,E,K,Y)6:2:5:1 as substrate after 80 mins by scintillation counting. Summed up: as §1
Assay [5] has as its target NUAK family SNF1-like kinase 1 (Homo sapiens, UniProt O60285). Description: Inhibition of human recombinant ARK5 expressed in Sf9 cells assessed as autophosphorylation after 80 mins by scintillation counting. In a few lines:
as §1

The nature of assay [6]: Growth inhibition of human KYSE-70 cells at 20 uM after 96 hrs by crystal violet staining. Type of assay: functional. Particulars: KYSE-70, 96 h, read-out: GI. Summed up: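 KYSE-70 esophageal cancer cells grown in RPMI 1640 with 10% FCS, penicillin G and streptomycin. Cells exposed 96 h to compounds dissolved in DMF (final solvent 0.1%). Fixed 20 min in 1% glutaraldehyde, stained 30 min with 0.02% crystal violet, washed 30 min in water. Bound dye dissolved in ethanol/water 7:3, absorbance read at 570 nm.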

The target in assay [7] is Insulin-like growth factor 1 receptor (Homo sapiens, UniProt P08069). In words: Inhibition of human recombinant IGF1R expressed in Sf9 cells using poly(E,Y)4:1 as substrate after 80 mins by scintillation counting. Summed up:
as §1

In assay [8] the target is Receptor tyrosine-protein kinase erbB-2 (Homo sapiens, UniProt P04626). In words: Inhibition of human recombinant ERBB2 expressed in Sf9 cells using poly(E,Y)4:1 as substrate after 80 mins by scintillation counting. Summed up:
as §1

Assay [9] deals with Mitogen-activated protein kinase kinase kinase 8 (Homo sapiens, UniProt P41279). Description: Inhibition of human recombinant COT expressed in Sf9 cells assessed as autophosphorylation after 80 mins by scintillation counting. In a few lines:
as §1

Assay [10] concerns the target Hepatocyte growth factor receptor (Homo sapiens, UniProt P08581). Description: Inhibition of human recombinant MET expressed in Sf9 cells using poly(A,E,K,Y)6:2:5:1 as substrate after 80 mins by scintillation counting. Summed up:
as §1

The target of assay [11] is Vascular endothelial growth factor receptor 3 (Homo sapiens, UniProt P35916). Description: Inhibition of human recombinant VEGF-R3 expressed in Sf9 cells using poly(E,Y)4:1 as substrate after 80 mins by scintillation counting. Summed up:
as §1

For another assay, the target named is Ephrin type-B receptor 4 (Homo sapiens, UniProt P54760). Description: Inhibition of human recombinant EPHB4 expressed in Sf9 cells using poly(E,Y)4:1 as substrate after 80 mins by scintillation counting. Summed up:
as §1

A further assay has as its target Focal adhesion kinase 1 (Homo sapiens, UniProt Q05397). In words: Inhibition of human recombinant FAK expressed in Sf9 cells using poly(E,Y)4:1 as substrate after 80 mins by scintillation counting. In a few lines:
as §1

The target in assay [12] is Vascular endothelial growth factor receptor 2 (Homo sapiens, UniProt P35968). In words: Inhibition of human recombinant VEGF-R2 expressed in Sf9 cells using poly(E,Y)4:1 as substrate after 80 mins by scintillation counting. Summed up: as §1
A further assay has as its target Aurora kinase B (Homo sapiens, UniProt Q96GD4). Description: Inhibition of human recombinant aurora-B expressed in Sf9 cells using tetra(LRRWSLG) as substrate after 80 mins by scintillation counting. Summed up: as §1
The target of assay [13] is Serine/threonine-protein kinase B-raf (Homo sapiens, UniProt P15056). In words: Inhibition of human recombinant B-RAF expressed in Sf9 cells using MEK1 KM as substrate after 80 mins by scintillation counting. Summed up:
as §1

In assay [14] the target is Serine/threonine-protein kinase PLK4 (Homo sapiens, UniProt O00444). Description: Inhibition of human recombinant SAK expressed in Sf9 cells using p38alpha-KRKR as substrate after 80 mins by scintillation counting. In a few lines:
as §1

A further assay concerns the target Angiopoietin-1 receptor (Homo sapiens, UniProt Q02763). Description: Inhibition of human recombinant TIE2 expressed in Sf9 cells using poly(E,Y)4:1 as substrate after 80 mins by scintillation counting. In a few lines: as §1
The target in assay [15] is Proto-oncogene tyrosine-protein kinase Src (Homo sapiens, UniProt P12931). In words: Inhibition of human recombinant SRC expressed in Sf9 cells using poly(E,Y)4:1 as substrate after 80 mins by scintillation counting. Summed up: as §1
Assay [16] deals with Casein kinase II alpha/beta (Homo sapiens) (UniProt P67870+P68400). Description: Inhibition of human CSNK2A1/2B expressed in Escherichia coli BL21(DE3) using RRRDDDSDDD as substrate at 10 uM after 15 mins by scintillation counting. In a few lines: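 Holoenzyme from CSNK2A1 and CSNK2B subunits expressed separately in E. coli, extracts combined, column-purified. Enzyme preincubated with inhibitor in DMSO in Tris pH 7.5 kinase buffer. Final ATP 60 µM, peptide 114 µM. Incubated 37 °C for 15 min, spotted on P81 paper, washed with phosphoric acid and ethanol, then counted. Controls: DMSO (0%), no CK2 (100%).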

The nature of assay [17]: Inhibition of rat liver casein kinase-2 preincubated for 5 mins prior ATP addition measured after 40 mins.
The nature of assay [18]: Inhibition of casein kinase-2. Summed up: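 Recombinant human CK2 holoenzyme (CSNK2A1 and CSNK2B expressed separately in E. coli, extracts combined and purified), preincubated with compound in DMSO in kinase buffer pH 7.5. 37 °C, 15 min, P81 paper, scintillation counting. IC50 from dose–response over 0.01–30 µM, at least triplicate independent experiments.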
Assay [19] concerns the target Casein kinase II alpha/beta (Homo sapiens, UniProt P68400). In words: Inhibition of human CSNK2A1/2B expressed in Escherichia coli BL21(DE3) using RRRDDDSDDD as substrate after 15 mins by scintillation counting.
The nature of assay [20]: Inhibition of calf thymus casein kinase-2 using casein as substrate after 15 mins by liquid scintillation counting. The arrangement: species or system Bos taurus.

Chain of Casein kinase II alpha/beta (Homo sapiens) (P67870 2-215 limits assumed): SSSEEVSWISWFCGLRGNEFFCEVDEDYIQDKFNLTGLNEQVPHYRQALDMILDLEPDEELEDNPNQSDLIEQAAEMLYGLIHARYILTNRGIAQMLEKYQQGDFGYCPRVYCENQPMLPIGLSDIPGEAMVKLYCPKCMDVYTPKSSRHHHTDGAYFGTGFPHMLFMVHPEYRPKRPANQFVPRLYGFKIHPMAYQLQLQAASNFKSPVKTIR
Chain of Casein kinase II alpha/beta (Homo sapiens) (P68400 whole entry partner): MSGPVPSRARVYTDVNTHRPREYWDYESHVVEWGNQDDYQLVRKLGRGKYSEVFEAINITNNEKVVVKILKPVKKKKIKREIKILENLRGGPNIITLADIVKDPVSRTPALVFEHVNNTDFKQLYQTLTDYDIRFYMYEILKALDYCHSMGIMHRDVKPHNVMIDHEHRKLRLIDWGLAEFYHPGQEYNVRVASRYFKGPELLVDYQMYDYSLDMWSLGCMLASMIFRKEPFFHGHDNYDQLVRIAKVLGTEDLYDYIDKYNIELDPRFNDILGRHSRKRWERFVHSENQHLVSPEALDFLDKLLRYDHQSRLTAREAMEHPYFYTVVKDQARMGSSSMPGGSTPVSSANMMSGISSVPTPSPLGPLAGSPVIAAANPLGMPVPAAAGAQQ
Chain of Receptor tyrosine-protein kinase erbB-2 (P04626 whole entry): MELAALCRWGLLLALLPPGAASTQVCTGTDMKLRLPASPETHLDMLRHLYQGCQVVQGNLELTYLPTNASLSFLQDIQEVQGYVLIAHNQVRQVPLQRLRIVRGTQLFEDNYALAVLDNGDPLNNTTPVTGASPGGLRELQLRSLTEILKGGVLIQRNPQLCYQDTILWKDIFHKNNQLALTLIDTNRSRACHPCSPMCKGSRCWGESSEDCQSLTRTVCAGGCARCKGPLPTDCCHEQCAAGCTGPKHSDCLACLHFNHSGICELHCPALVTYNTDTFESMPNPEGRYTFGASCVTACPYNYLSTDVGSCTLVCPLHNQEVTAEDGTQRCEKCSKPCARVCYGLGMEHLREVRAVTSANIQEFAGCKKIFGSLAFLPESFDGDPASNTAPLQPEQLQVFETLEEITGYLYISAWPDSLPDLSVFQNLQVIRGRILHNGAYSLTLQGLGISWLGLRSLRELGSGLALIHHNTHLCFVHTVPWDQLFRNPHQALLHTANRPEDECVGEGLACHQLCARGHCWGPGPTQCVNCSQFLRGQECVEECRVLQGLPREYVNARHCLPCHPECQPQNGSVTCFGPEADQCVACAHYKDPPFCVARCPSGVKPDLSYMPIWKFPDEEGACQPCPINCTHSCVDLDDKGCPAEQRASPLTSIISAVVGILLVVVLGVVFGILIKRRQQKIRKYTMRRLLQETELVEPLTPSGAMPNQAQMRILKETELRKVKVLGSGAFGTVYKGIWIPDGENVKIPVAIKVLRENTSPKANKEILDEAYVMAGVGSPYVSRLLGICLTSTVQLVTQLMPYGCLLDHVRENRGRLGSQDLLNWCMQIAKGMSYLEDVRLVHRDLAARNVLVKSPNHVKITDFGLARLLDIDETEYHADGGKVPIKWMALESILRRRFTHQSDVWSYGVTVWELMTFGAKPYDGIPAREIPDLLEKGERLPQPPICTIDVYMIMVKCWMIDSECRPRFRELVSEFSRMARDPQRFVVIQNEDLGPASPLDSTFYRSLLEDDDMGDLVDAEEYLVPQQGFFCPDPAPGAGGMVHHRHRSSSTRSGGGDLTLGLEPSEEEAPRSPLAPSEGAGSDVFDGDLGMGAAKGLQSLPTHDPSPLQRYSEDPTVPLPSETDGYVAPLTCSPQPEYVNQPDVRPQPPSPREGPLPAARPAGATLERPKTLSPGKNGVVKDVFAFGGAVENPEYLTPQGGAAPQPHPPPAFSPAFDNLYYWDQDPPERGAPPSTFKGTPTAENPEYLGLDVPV
Chain of Serine/threonine-protein kinase PLK1 (P53350 whole entry): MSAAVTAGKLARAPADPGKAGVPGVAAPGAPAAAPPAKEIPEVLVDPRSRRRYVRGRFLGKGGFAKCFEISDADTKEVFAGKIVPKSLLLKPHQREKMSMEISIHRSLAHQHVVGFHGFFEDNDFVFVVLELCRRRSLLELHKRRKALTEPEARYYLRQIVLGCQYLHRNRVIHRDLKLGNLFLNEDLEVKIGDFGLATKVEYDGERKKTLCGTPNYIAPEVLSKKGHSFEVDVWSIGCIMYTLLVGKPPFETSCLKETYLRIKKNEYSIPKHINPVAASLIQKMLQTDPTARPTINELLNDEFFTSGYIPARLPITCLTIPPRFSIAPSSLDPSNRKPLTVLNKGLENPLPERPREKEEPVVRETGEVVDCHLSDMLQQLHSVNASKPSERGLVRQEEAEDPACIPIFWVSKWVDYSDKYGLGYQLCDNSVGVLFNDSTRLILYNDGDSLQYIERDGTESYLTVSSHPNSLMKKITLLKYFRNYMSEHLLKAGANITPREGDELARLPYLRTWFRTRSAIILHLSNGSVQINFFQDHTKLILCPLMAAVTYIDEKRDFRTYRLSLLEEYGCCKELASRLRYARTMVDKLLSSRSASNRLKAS
Chain of Insulin-like growth factor 1 receptor (P08069 31-736 limits assumed): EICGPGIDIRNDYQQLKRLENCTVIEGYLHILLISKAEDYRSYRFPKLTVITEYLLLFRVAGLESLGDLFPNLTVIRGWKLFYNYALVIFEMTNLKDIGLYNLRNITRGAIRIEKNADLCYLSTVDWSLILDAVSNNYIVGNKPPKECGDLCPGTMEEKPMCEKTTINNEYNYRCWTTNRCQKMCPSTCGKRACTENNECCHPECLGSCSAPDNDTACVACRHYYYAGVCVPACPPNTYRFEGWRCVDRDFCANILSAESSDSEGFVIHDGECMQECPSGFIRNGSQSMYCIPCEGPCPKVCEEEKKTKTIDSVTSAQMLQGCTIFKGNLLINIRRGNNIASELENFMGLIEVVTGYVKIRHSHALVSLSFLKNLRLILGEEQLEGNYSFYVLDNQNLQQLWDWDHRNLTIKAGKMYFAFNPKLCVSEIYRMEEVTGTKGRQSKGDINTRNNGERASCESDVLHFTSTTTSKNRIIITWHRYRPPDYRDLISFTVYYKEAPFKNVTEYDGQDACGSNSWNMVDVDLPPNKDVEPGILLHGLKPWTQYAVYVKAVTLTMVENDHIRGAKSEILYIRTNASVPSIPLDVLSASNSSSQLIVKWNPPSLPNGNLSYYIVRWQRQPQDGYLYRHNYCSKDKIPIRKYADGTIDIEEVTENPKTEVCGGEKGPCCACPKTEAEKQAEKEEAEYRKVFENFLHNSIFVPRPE
Chain of Insulin-like growth factor 1 receptor (P08069 741-1367 limits assumed): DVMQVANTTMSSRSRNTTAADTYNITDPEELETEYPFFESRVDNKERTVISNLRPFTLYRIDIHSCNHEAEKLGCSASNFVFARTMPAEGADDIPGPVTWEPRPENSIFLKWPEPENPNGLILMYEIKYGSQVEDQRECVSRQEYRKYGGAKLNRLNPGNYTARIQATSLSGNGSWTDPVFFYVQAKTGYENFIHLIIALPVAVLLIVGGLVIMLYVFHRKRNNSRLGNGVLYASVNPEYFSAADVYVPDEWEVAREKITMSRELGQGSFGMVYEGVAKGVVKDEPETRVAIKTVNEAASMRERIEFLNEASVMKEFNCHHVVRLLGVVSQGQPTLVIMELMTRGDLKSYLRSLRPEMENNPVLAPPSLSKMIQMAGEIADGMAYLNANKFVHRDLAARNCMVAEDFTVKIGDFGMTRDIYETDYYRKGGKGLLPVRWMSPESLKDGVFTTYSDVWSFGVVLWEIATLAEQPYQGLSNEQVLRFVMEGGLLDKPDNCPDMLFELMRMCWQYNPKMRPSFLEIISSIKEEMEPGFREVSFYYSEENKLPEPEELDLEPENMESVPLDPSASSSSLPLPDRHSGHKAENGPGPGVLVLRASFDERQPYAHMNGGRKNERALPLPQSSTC
Chain of Cyclin-dependent kinase 4/cyclin D1 (P11802 whole entry): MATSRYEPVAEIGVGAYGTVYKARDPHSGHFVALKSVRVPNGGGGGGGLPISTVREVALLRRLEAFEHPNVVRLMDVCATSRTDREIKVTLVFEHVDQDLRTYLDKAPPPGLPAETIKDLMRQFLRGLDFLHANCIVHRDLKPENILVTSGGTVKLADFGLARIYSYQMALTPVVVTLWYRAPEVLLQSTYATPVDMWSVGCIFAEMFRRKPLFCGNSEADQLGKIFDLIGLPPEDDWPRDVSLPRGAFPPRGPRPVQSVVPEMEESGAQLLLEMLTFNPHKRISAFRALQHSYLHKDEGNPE
Chain of Cyclin-dependent kinase 4/cyclin D1 (P24385 whole entry, further chain): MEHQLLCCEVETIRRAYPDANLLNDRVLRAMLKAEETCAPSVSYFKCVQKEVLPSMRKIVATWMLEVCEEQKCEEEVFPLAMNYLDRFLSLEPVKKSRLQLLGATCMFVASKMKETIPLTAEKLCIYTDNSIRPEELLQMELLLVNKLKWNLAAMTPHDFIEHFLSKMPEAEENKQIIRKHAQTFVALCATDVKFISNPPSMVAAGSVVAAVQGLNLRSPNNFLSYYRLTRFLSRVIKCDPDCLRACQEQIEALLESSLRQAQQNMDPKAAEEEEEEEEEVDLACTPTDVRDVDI
Chain of Aurora kinase A (O14965 whole entry): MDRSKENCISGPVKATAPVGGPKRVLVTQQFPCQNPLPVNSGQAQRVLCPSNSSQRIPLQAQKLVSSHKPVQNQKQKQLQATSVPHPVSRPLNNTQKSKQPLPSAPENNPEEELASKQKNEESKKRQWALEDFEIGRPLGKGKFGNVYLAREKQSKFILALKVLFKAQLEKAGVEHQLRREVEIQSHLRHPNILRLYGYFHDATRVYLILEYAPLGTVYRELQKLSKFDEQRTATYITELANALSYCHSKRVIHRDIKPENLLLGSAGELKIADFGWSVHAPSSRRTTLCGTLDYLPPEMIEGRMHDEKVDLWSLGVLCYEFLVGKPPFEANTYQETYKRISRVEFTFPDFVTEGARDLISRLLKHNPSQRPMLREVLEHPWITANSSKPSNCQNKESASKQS

Take `CC(C)n1c2c(c3c1-c1ccccc1C3=O)C(=O)CCC2`: the half-inhibitory concentration (IC50) (in assay [1]; in assay [2]; on Aurora kinase A; in assay [3]; in assay [4]; at Insulin receptor) was over 35 µM each time. Besides, the IC50 in [5], in assay [7], in assay [8], in assay [9], in assay [10] and in assay [11] was over 35 µM throughout. Besides, the half-maximal inhibitory concentration (IC50) (at Ephrin type-B receptor 4; on Focal adhesion kinase 1; in assay [12]; at Aurora kinase B; in assay [13]; in assay [14]) was over 35 µM in each case. For the same molecule, the half-inhibitory concentration (IC50) (at Angiopoietin-1 receptor; in assay [15]) was over 35 µM each time. Further, in assay [6], the inhibition of growth at 20 µM was 25%.
Take `CC1CC(=O)c2c3c(n(Cc4ccccc4)c2C1)-c1ccccc1C3=O` (racemic): the inhibition – broadly, the drop in the measured response relative to a control, in per cent – in assay [16] turned out to be 11%.
Same read-out and setting: under `O=C1CCCc2c1c1c(n2-c2ccccc2)-c2ccccc2C1=O` stands 60%; under `O=C1CCCc2[nH]c3c(c21)C(=O)c1ccccc1-3`, 19%.
Consider `Cc1cc(O)c2c(c1)C(=O)c1cc(O)cc(O)c1C2=O` [EMODIN], for which the 50% inhibitory concentration (IC50) – broadly, the concentration that inhibits the measured activity by half – in assay [17] was 0.89 µM.
For `OC[C@H]1O[C@@H](n2cnc3cc(Cl)c(Cl)cc32)[C@H](O)[C@@H]1O` [DICHLORORIBOBENZIMIDAZOLE], the half-maximal inhibitory concentration (IC50) in [18] turned out to be 15 µM.
In the case of `CC(c1ccccc1)n1c2c(c3c1-c1ccccc1C3=O)C(=O)CCC2` (configuration not stated), in assay [16], the inhibition was 66%. The half-maximal inhibitory concentration (IC50) in [19] came out at 4.66 µM.
In turn, `O=C1CCCc2c1c1c(n2Cc2ccccc2)-c2ccccc2C1=O` showed an inhibition in assay [16] of 48%.
Same read-out and setting: as for `O=C1CCCc2c1c1c(n2CCCc2ccccc2)-c2ccccc2C1=O`, the figure is 27%; as for `COc1ccc(CCn2c3c(c4c(O)cccc42)C(=O)c2ccccc2-3)cc1OC`, 34%; as for `COc1ccc(Cn2c3c(c4c2-c2ccccc2C4=O)C(=O)CCC3)cc1`, 41%.
Turning to `CC1(C)CC(=O)c2c3c(n(Cc4ccccc4)c2C1)-c1ccccc1C3=O`, the inhibition in assay [16] was 10%.
For `O=C1c2ccccc2-c2c1c1c(O)cc(-c3ccccc3)cc1n2Cc1ccccc1`, the inhibition in [16] was 31%.
In assay [16], `COc1ccc(CCn2c3c(c4c2-c2ccccc2C4=O)C(=O)CCC3)cc1OC` registered an inhibition of 50%.
In the case of `O=C1CCCc2c1c1c(n2Cc2ccccn2)-c2ccccc2C1=O`, in assay [16], the inhibition was determined as 30%.
`O=C1CC(c2ccccc2)Cc2c1c1c(n2Cc2ccccc2)-c2ccccc2C1=O` (racemic) had an inhibition in assay [16] of 3%.
In [16], `COC(=O)C1C(=O)c2c3c(n(Cc4ccccc4)c2CC1C)-c1ccccc1C3=O` (configuration not stated) showed an inhibition of 15%.
The same measure, in the same setting: as for `O=C1c2ccccc2-c2c1c1c(O)cccc1n2Cc1ccccc1`, the figure is 25%; as for `COC(=O)C1C(=O)c2c([nH]c3c2C(=O)c2ccccc2-3)CC1C` (configuration not stated), 28%.
In [20], `Brc1c(Br)c(Br)c2[nH]nnc2c1Br` [TETRABROMOBENZOTRIAZOLE] yielded an IC50 of 1.6 µM.
As for `O=c1oc2c(O)c(O)cc3c(=O)oc4c(O)c(O)cc1c4c23` [ELLAGIC ACID], the IC50 in [1] is 3.39 µM; in assay [2] it was 3.34 µM; on Aurora kinase A, 2.48 µM; in assay [3], 1.09 µM; in assay [4], 3.34 µM; on Insulin receptor, 0.34 µM. Further, the IC50 in assay [5] was 0.51 µM; in assay [7], 0.25 µM; in assay [8], 3.54 µM; in assay [9] it was 2.37 µM; in assay [10], 0.58 µM; in assay [11], 1.54 µM. In addition, the IC50 on Ephrin type-B receptor 4 worked out at 1.83 µM; at Focal adhesion kinase 1, 3.11 µM; in assay [12], 0.79 µM; on Aurora kinase B, 2.5 µM; in assay [13], 1.76 µM; in [14] it was 2.97 µM. The results for the IC50 (at Angiopoietin-1 receptor; in assay [15]) were 0.26 µM and 0.8 µM, respectively.
As for `O=C1CCCc2c1c1c(n2CCc2ccccc2)-c2ccccc2C1=O`, the inhibition in assay [16] is 67%.
